From ChEMBL document CHEMBL4680339, “Synthesis and bioevaluation of N-(3,4,5-trimethoxyphenyl)-1H-pyrazolo[3,4-b]pyridin-3-amines as tubulin polymerization inhibitors with anti-angiogenic effects” (Bioorg Med Chem, 2021)

Experiments:
[1] = test system: WI-38; test: Cytotoxicity against human WI-38 cells assessed as reduction in cell growth incubated for 72 hrs by MTT assay; format: cell-based; details: WI-38, 72 h
Method in brief: (§1)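 Log-phase cells seeded at 5 × 10³/well and grown 24 h, then exposed to graded compound concentrations for 72 h. MTT (5 mg/mL) added for 4 h; formazan dissolved in DMSO and absorbance read at 490 nm. IC50 calculated from growth inhibition; means ± SD of triplicate experiments.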

[2] = test system: A549; test: Antiproliferative activity against human A549 cells assessed as reduction in cell growth incubated for 72 hrs by MTT assay; format: functional, cell-based; details: A549, 72 h; method in brief: as §1
[3] = test system: HCT-116; test: Antiproliferative activity against human HCT-116 cells assessed as reduction in cell growth incubated for 72 hrs by MTT assay; format: functional, cell-based; details: HCT-116, 72 h; method in brief: as §1
[4] = test system: HeLa; test: Antiproliferative activity against human HeLa cells assessed as reduction in cell growth incubated for 72 hrs by MTT assay; format: functional, cell-based; method in brief: as §1
[5] = test system: HepG2; test: Antiproliferative activity against human HepG2 cells assessed as reduction in cell growth incubated for 72 hrs by MTT assay; format: functional, cell-based; details: HepG2, 72 h; method in brief: as §1
[6] = test system: MCF7; test: Antiproliferative activity against human MCF7 cells assessed as reduction in cell growth incubated for 72 hrs by MTT assay; format: functional, cell-based; details: MCF7, 72 h; method in brief: as §1
[7] = species: Sus scrofa; test: (§2) Inhibition of pig brain tubulin polymerization by spectrophotometric method; format: tissue-based
Method in brief: (§3)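 Pig brain tubulin, purified by three assembly/disassembly cycles and phosphocellulose chromatography, mixed with compound at various concentrations. Buffer: PEM (100 mM PIPES, 1 mM MgCl₂, 1 mM EGTA) with 1 mM GTP and 5% glycerol. Polymerization followed at 37 °C by light scattering at 340 nm; plateau absorbance used for calculation.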

[8] = as §2; format: tissue-based, Sus scrofa; method in brief: as §3

IC50 [2] [µM] | IC50 [3] [µM] | IC50 [4] [µM] | IC50 [5] [µM] | IC50 [6] [µM] | IC50 [8] [µM] | SMILES | IC50 [1] [µM] | inhibition [7]
31.2 | 16.7 | 0.7 | 9.64 | 0.81 | – | CCN(c1cc(OC)c(OC)c(OC)c1)c1n[nH]c2nc(OC)ccc12 | 8.03 | –
31.9 | 12 | 12.8 | 20 | 13.2 | – | COc1ccc2c(Nc3cc(OC)c(OC)c(OC)c3)nn(C(C)C)c2n1 | 4.32 | –
> 50 | 3.37 | 3.19 | 7.38 | 10.3 | – | COc1ccc2c(N(Cc3ccccc3)c3cc(OC)c(OC)c(OC)c3)n[nH]c2n1 | 1.67 | –
0.2 | 0.12 | 0.012 | 5.79 | 0.102 | 55.7 | COc1ccc2c(N(CCF)c3cc(OC)c(OC)c(OC)c3)n[nH]c2n1 | 16.5 | Dose-dependent effect
